This is a sample that favours compounds with a hit; in the whole collection about 2.3% have one here.
Bim-Mcl-1: disrupts Bim peptide binding to human Mcl-1; Q07820; Bead-based flow cytometry, Bim peptide-Mcl-1 binding; inhibition, % at 10 µM; 0.1% of 190,000 active; AID 1009; in the data active means inhibition above about 40%;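 further: 0% = no compound tracer wells and 100% = peptide blocker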
Pemphigus Ab inh: blocks pemphigus antibody binding to human desmoglein-3 | P32926 | DSG3-coupled beads, scFv-anti-DSG3-GFP binding, flow cytometry; active compounds read low | binding (percent of control), % at 10 µM | 0.48% of 310,000 active | AID 588358;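 active means binding more than 3 SD below its plate's average and above zero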;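 further: hits lower antibody fragment binding to DSG3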
Target sequence (P32926 whole entry, looked up, the tested form may be a part): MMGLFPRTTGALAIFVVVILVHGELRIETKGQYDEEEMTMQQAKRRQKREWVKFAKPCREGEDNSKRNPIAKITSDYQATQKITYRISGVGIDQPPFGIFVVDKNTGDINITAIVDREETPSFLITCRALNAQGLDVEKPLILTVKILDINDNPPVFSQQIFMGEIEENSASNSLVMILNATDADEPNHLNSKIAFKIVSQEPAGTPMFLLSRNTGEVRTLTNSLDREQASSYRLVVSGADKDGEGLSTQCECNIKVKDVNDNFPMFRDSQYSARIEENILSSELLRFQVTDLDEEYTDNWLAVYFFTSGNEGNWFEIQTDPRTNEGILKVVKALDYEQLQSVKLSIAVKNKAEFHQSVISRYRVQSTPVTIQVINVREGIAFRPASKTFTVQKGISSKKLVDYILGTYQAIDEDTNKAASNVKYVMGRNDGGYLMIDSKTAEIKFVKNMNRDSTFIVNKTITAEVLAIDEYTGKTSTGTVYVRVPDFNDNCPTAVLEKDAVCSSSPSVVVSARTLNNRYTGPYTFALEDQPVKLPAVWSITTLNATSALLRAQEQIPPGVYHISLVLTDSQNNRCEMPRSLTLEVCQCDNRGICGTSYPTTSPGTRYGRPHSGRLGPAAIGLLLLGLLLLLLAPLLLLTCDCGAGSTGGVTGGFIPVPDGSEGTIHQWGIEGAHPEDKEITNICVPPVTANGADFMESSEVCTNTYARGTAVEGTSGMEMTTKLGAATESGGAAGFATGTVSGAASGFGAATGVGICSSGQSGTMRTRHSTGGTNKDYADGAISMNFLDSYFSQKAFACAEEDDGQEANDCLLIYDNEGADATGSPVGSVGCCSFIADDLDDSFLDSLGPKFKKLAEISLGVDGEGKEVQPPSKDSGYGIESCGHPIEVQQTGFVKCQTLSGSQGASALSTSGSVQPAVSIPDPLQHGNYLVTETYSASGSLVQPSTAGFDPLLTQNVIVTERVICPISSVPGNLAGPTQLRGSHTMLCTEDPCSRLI
Mcl1 Bid PPI: disrupts binding of human Mcl-1 to Bid peptide; 0.97% of 220,000 active; TR-FRET Mcl-1/Bid-Dy647 peptide binding, 1536-well; Q07820; AID 1021; inhibition, % at 21.7 µM;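 active means compounds that cut the binding signal by more than half at the single screening dose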;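 further: His-tagged Mcl-1 with europium anti-His antibody binding Bid BH3 peptide; 0% = Mcl-1 plus peptide wells and 100% = peptide-only wells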
MCL1-BIM inh: MCL1-BIM-BH3 interaction inhibition (human). inhibition, % at 10.9 µM. GST-MCL1 / FITC-Bim-BH3 fluorescence polarization. 0.68% of 320,000 active. AID 2057. Q07820;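 active means inhibition above the mean inhibition of all tested compounds plus 3 SD, set per campaign, cut at about 40% in these data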;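 further: 0% = DMSO wells and 100% = unlabeled Bim-BH3 peptide control; higher means more loss of mP so more displacement of Bim peptide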
T cell modulator: T cell immune modulation candidate; 0.068% of 330,000 active; 2C CD8+ T cell-vesicle binding, flow cytometry; active compounds read low; response (vesicle binding), % at 7 µM;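 active means response, share of CD8 T cells binding vesicles, and their 90th percentile fluorescence all below set limits, cut at about 80% in these data, passing the limit was not always enough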;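 further: values below 100% mean blocked vesicle binding to the CD8+ T cells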
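material = purified 2C TCR transgenic mouse naive CD8+ T cells | controls = Unloaded micro-vesicles (low), QL9 vesicles with 0.7% DMSO (high) | detection = cytometric PE anti-B7-1 and Alexa647 anti-CD8 signals after 1% paraformaldehyde fixation | incubation = binding step 1.5 h, 37 °C, antibody labelling 20 min, ice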
Mcl1 Noxa PPI: disrupts binding of human Mcl-1 to Noxa peptide | Q07820 | TR-FRET Mcl-1/Noxa peptide binding, 2 h | inhibition, % at 21.7 µM | 1.5% of 220,000 active;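 active means compounds that cut the protein-peptide binding signal by more than 50% relative to plate controls in a single-dose test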;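 further: His-tagged Mcl-1 with rhodamine Noxa BH3 peptide and terbium anti-His antibody; 0% = Mcl-1 plus Noxa peptide wells and 100% = peptide-only wells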
An asterisk follows results filed as active.

Results for O=[N+]([O-])c1ccc(CSc2ccc(-c3ccccn3)nn2)cc1 ?
Bim-Mcl-1: 0.0; Pemphigus Ab inh: 82.6*; Mcl1 Bid PPI: -7.7; MCL1-BIM inh: 4.7; T cell modulator: 174.0; Mcl1 Noxa PPI: 4.7

What do the screens show for `CN(C)c1ccc(/C=N/NC(=O)c2cccc(C(=O)N/N=C/c3ccc(N(C)C)cc3)n2)cc1`?
Bim-Mcl-1: 5.0; Pemphigus Ab inh: 80.7; Mcl1 Bid PPI: 45.3; MCL1-BIM inh: 3.9; T cell modulator: 239.8; Mcl1 Noxa PPI: 82.2*

How did COc1cccc(NS(=O)(=O)c2ccc3[nH]cc(C(=O)NC4CC4)c(=O)c3c2)c1 do in these assays?
Bim-Mcl-1: 0.0; Pemphigus Ab inh: 106.3; Mcl1 Bid PPI: 36.5; Mcl1 Noxa PPI: 28.1

Results for CC(C)Oc1ccc(C(=O)Nc2cccc(S(=O)(=O)N3CCCC3)c2)cc1 ?
Pemphigus Ab inh: 120.6; T cell modulator: 158.3

Results for O=C(NCc1ccc(F)cc1)c1ccncc1 ?
Pemphigus Ab inh: 135.0; MCL1-BIM inh: 1.8; T cell modulator: 687.7

How did CC#CC[N+](C)(C)CCCCCCCCCC do in these assays?
Pemphigus Ab inh: 113.2; Mcl1 Bid PPI: 1.4; MCL1-BIM inh: -7.4; T cell modulator: 480.7; Mcl1 Noxa PPI: -19.5

How did COc1ccc2nc(SCC(=O)NC3(C#N)CCCCC3)[nH]c2c1 do in these assays?
Pemphigus Ab inh: 101.3; MCL1-BIM inh: 0.7; T cell modulator: 231.4

How did CSC1SCC2C(=O)N(C)C(C(C)C)C(=O)OCC(NC(=O)c3cnc4ccccc4n3)C(=O)NC(C)C(=O)N(C)C1C(=O)N(C)C(C(C)C)C(=O)OCC(NC(=O)c1cnc3ccccc3n1)C(=O)NC(C)C(=O)N2C (stereo not given) do in these assays?
Pemphigus Ab inh: 91.3

Results for CCOC(=O)c1nc(C)sc1-c1ccnn1S(=O)(=O)c1ccccc1C(F)(F)F ?
Pemphigus Ab inh: 92.7; Mcl1 Bid PPI: -13.3; MCL1-BIM inh: 7.2; T cell modulator: 297.2; Mcl1 Noxa PPI: -3.9

Results for Cc1ccc(CSC2=Nc3ccccc3C3=NC(=O)CN23)cc1 ?
Bim-Mcl-1: -1.0; Pemphigus Ab inh: 105.0; Mcl1 Bid PPI: -9.9; MCL1-BIM inh: -4.2; T cell modulator: 266.2; Mcl1 Noxa PPI: 5.8

What do the screens show for `O=C(CCN1C(=O)/C(=C/c2ccccc2)SC1=S)NC1CCS(=O)(=O)C1` (stereo not given)?
Pemphigus Ab inh: 99.0; MCL1-BIM inh: 1.7; T cell modulator: 370.3

What do the screens show for `CCOc1ccc(C(=O)Nc2cccc(-c3nc4cccnc4o3)c2)cc1Cl`?
Bim-Mcl-1: 0.0; Pemphigus Ab inh: 103.6; Mcl1 Bid PPI: 50.9*; MCL1-BIM inh: -8.8; T cell modulator: 345.8; Mcl1 Noxa PPI: -3.7

What do the screens show for `Cc1cnc(NC(=O)CSc2nnc(COc3c(C)cccc3C)o2)s1`?
Bim-Mcl-1: -1.0; Pemphigus Ab inh: 82.1*; Mcl1 Bid PPI: -21.8; MCL1-BIM inh: 2.5; T cell modulator: 324.3; Mcl1 Noxa PPI: 1.1

Results for COc1ccc(Nc2nc(N)c([N+](=O)[O-])c(N3CCOCC3)n2)cc1 ?
Mcl1 Bid PPI: -12.0; MCL1-BIM inh: 1.8; T cell modulator: 620.4; Mcl1 Noxa PPI: 8.8

Results for COc1ccccc1CNC(=O)Cn1cnnn1 ?
Pemphigus Ab inh: 109.2; MCL1-BIM inh: -6.6; T cell modulator: inactive

What do the screens show for `COc1ccc(N2CCN(S(=O)(=O)c3cccc(C(F)(F)F)c3)CC2)cc1`?
Bim-Mcl-1: -1.0; Pemphigus Ab inh: -25.3*; Mcl1 Bid PPI: -11.8; MCL1-BIM inh: 3.4; T cell modulator: 274.8; Mcl1 Noxa PPI: 8.3

Results for O=C(/C=C/N1CCOCC1)c1coc2ccccc12 ?
Bim-Mcl-1: -1.0; Pemphigus Ab inh: 102.2; Mcl1 Bid PPI: 71.1*; MCL1-BIM inh: -22.2; T cell modulator: 188.5; Mcl1 Noxa PPI: -3.0

What do the screens show for `CCN(CC)CCOCCn1c(C)ccc1C`?
Pemphigus Ab inh: 121.5

What do the screens show for `COc1cc(OC)cc(C(=O)/C=C2\Sc3ccccc3N2C)c1`?
Bim-Mcl-1: -2.0; Pemphigus Ab inh: 95.7; Mcl1 Bid PPI: -57.9; MCL1-BIM inh: 3.8; T cell modulator: 323.5; Mcl1 Noxa PPI: 35.1

What do the screens show for `N#CC1(NC(=O)COC(=O)c2cc(O)c3ccccc3c2O)CCCCC1`?
Pemphigus Ab inh: 93.4; MCL1-BIM inh: 40.1*; T cell modulator: 248.7

Results for COc1c(C)cc(Br)cc1C(=O)Nc1ccc(S(N)(=O)=O)cc1 ?
Bim-Mcl-1: 44.0*; Pemphigus Ab inh: 94.6; Mcl1 Bid PPI: -30.5; MCL1-BIM inh: -0.7; T cell modulator: 213.9; Mcl1 Noxa PPI: 6.6

How did COc1cc(/C=C2/SC(=S)N(Cc3ccccc3)C2=O)cc(Cl)c1O do in these assays?
Pemphigus Ab inh: 149.8; MCL1-BIM inh: 9.1; T cell modulator: 493.0

Results for N#CCSc1nc2cc(C(=O)N3CCC(C(N)=O)CC3)ccc2c2nc3ccccc3n12 ?
Bim-Mcl-1: 0.0; Pemphigus Ab inh: 101.7; Mcl1 Bid PPI: 2.4; MCL1-BIM inh: -1.5; T cell modulator: 330.1; Mcl1 Noxa PPI: 51.4*

Results for CCOC(=O)c1[nH]c2c(c1C)C(=O)CC(c1ccco1)C2 (stereo not given) ?
Bim-Mcl-1: 0.0; Pemphigus Ab inh: 107.7; Mcl1 Bid PPI: 40.8; MCL1-BIM inh: 5.2; T cell modulator: 132.2; Mcl1 Noxa PPI: 79.1*

How did CC(=O)Cc1cc(O)c2ccccc2c1OC(=O)c1ccc(Br)cc1 do in these assays?
Pemphigus Ab inh: 95.3; Mcl1 Bid PPI: 96.2*; MCL1-BIM inh: 10.0; T cell modulator: 895.9; Mcl1 Noxa PPI: 24.0

What do the screens show for `CCOC(=O)c1c(C)oc2c1c(C(c1ccncc1)N1CCOCC1)c(O)c1ccccc12` (stereo not given)?
Bim-Mcl-1: -1.0; Mcl1 Bid PPI: 82.2*; MCL1-BIM inh: 13.3; T cell modulator: 467.0; Mcl1 Noxa PPI: 98.1*

Results for CCc1cc2c(=O)oc(-c3ccccc3F)nc2s1 ?
Pemphigus Ab inh: 78.6*; MCL1-BIM inh: 6.2; T cell modulator: 125.1

How did O=C(Cn1c(O)c(/C=C2\C=Nc3ccccc32)sc1=O)N1CCOCC1 do in these assays?
Bim-Mcl-1: 3.0; Pemphigus Ab inh: 101.0; Mcl1 Bid PPI: -21.3; MCL1-BIM inh: 8.9; T cell modulator: 739.7; Mcl1 Noxa PPI: 0.6

How did COC(=O)c1c(C)[nH]c(C)c1C(C)=O do in these assays?
Pemphigus Ab inh: 98.1; Mcl1 Bid PPI: 71.2*; MCL1-BIM inh: -2.4; T cell modulator: 421.9; Mcl1 Noxa PPI: 4.9

What do the screens show for `CCCCOc1ccc(C(=O)N/C(=C\c2ccc([N+](=O)[O-])cc2)C(=O)OCc2ccco2)cc1`?
Bim-Mcl-1: 58.0*; Pemphigus Ab inh: 110.9; Mcl1 Bid PPI: -7.5; MCL1-BIM inh: -6.2; T cell modulator: 232.3; Mcl1 Noxa PPI: 7.0

How did CCOc1cc(N2CCOCC2)c(OCC)cc1NC(=O)c1cc(-c2ccco2)nc2ccccc12 do in these assays?
Bim-Mcl-1: -3.0; Pemphigus Ab inh: 94.3; Mcl1 Bid PPI: 78.4*; MCL1-BIM inh: 14.2; T cell modulator: 299.1; Mcl1 Noxa PPI: 49.4

Results for CN[C@H](C)C(=O)NC[C@H]1O[C@@H](n2cc(C)c(=O)[nH]c2=O)C[C@@H]1O ?
Pemphigus Ab inh: 102.7

Bioassay records as filed in PubChem BioAssay.
